Pemphigus Ab inh: human desmoglein-3 autoantibody binding inhibition | binding (percent of control), % at 10 µM | 310,000 compounds, 0.48% hits | DSG3-coupled beads, scFv-anti-DSG3-GFP binding, flow cytometry; hits give low values | P32926;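 active = binding more than 3 SD below its plate's average and above zero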;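 also: hits lower antibody fragment binding to DSG3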
MEKK3 PB1 HTS: modulators (inhibitors or enhancers) of MEK5 binding to human MEKK3 PB1 domain. bead-based flow cytometry, Alexa488-MEK5 binding to MEKK3; actives lie on both sides; 0 = blocked by unlabeled MEK5, 100 = vehicle. binding response (% of control), % at 10 µM. 290,000 compounds, 1.4% hits. Q99759;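 active = binding response more than 3 SD above or below the average of its plate-row segment, actives on both sides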;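 also: Alexa488 bead fluorescence after subtracting the streptavidin-only scavenger bead signal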
Apaf1 inhib: inhibitors of human Apaf-1 apoptosome; inhibition, % at 20 µM; reconstituted apoptosome caspase-3 activity, DEVD-Rh110 fluorescence; 330,000 compounds, 0.71% hits; active = inhibition of at least 40% at 20 µM;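 also: plate controls were DMSO wells for no effect and DEVD-CHO caspase inhibitor wells for full effect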
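Material: biochemical Apaf-1 apoptosome reconstitution. Medium: Hepes buffer, pH 7.5. Also added: cytochrome c activation, bis-DEVD rhodamine 110 substrate. Timing: 30 min compound preincubation, 50 min activation, room temperature. Measured by: rhodamine 110 fluorescence at Ex 480/Em 540 nm.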
MEKK2mut PB1 HTS: signal of MEK5 binding to mutant human MEKK2 PB1 domain | AID 1530 | 290,000 compounds, 0.35% hits | bead flow cytometry, Alexa488-MEK5 binding to MEKK2 mutant | percent response, % at 10 µM; in the data active = percent response above about 24%, passing the limit was not always enough
UBC13 polyUb: human UBC13 polyubiquitination inhibition; P61088; inhibition, % at 20 µM; UBC13 polyubiquitin chain formation, TR-FRET; 330,000 compounds, 0.47% hits; in the data active = inhibition above about 45%, passing the limit was not always enough
Target sequence (P61088 whole entry, looked up): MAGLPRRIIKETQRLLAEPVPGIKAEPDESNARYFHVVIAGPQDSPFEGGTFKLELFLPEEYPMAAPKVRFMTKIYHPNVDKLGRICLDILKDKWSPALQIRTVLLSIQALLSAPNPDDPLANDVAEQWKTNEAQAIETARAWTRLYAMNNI
MEKK2 WT-MEK5: raises or lowers MEK5 binding to wildtype human MEKK2 PB1 domain; Q9Y2U5; bead flow cytometry, Alexa488-MEK5 binding to MEKK2 WT; actives lie on both sides; binding response (% of control), % at 10 µM; 290,000 compounds, 1.1% hits; AID 1531; in the data active = binding response below about 67% or above about 130%
MEKK2wt confirm: raises or lowers MEK5 binding to wildtype human MEKK2, retest | shares compounds with MEKK3 PB1 HTS | bead flow cytometry, Alexa488-MEK5 binding to MEKK2 WT; actives lie on both sides | binding response (% of control), % at 10 µM | 5,900 compounds, 2.4% hits; in the data active = binding response below about 16% or above about 210%; inactive = in between
MEKK2mut-MEK5: signal of MEK5 binding to mutant human MEKK2, retest | shares compounds with MEKK3 PB1 HTS | bead flow cytometry, Alexa488-MEK5 binding to MEKK2 mutant | percent response, % at 10 µM | 5,900 compounds, 2% hits; in the data active = percent response mostly above about 71%, no sharp cut-off; inactive = mostly below about 38%;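 also: higher means compound restores mutant binding toward wildtype level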
MEKK3 confirm: confirmation of inhibitors of MEK5 binding to human MEKK3; binding response (% of control), % at 10 µM; 5,900 compounds, 1.8% hits; bead flow cytometry, Alexa488-MEK5 binding to MEKK3; hits give low values; shares compounds with MEKK3 PB1 HTS; AID 1894;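 active = binding response below 72% of control, or above a set upper limit, though filed actives all read lower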;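 also: 100% = DMSO only wells and 0% = binding blocked by excess unlabeled MEK5; lower values mean stronger disruption of MEK5 binding to MEKK3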
Casp3 counter: caspase-3 inhibition (UBC13 counter-screen); Recombinant caspase-3, Caspase-Glo 3/7 luminescence, 60 min; 1,400 compounds, 4% hits; AID 488856; shares compounds with UBC13 polyUb; inhibition, % at 20 µM;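 active = mean inhibition across replicates above about 26%, limit read from the data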;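 also: plate controls were DMSO with caspase-3 for no effect and DMSO wells lacking enzyme for full effect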
Target sequence (P42574 whole entry, looked up): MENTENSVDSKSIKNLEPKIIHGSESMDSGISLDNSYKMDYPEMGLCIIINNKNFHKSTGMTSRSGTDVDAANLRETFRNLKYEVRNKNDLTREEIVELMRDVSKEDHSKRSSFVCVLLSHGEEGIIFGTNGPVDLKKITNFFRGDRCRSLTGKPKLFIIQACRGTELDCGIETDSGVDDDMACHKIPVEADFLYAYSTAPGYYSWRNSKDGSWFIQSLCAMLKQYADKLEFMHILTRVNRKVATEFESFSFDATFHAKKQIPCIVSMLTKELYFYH
UBC13 confirm: human UBC13 polyubiquitin inhibition, confirmed | inhibition, % at 10 µM | shares compounds with UBC13 polyUb | UBC13 polyubiquitination, TR-FRET, biochemical | AID 488859 | 1,400 compounds, 68% hits; in the data active = inhibition above about 45%
* hit, by the source's call; ? = inconclusive; . = not tested or not shown; [ ] = another dose, or the depositor's remark. Hits are enriched below; roughly 3.2% of the tested compounds scored in any of these assays.

SMILES | Pemphigus Ab inh | MEKK3 PB1 HTS | Apaf1 inhib | MEKK2mut PB1 HTS | UBC13 polyUb | MEKK2 WT-MEK5 | MEKK2wt confirm | MEKK2mut-MEK5 | MEKK3 confirm | Casp3 counter | UBC13 confirm
Cc1ccc(C(=O)NCCN2C3=NC[C@H](Cc4ccc(O)cc4)N3C[C@H]2Cc2ccc(O)cc2)cc1Br | 103 | 106 | 9 | 13 | 55* | 143* | 134 | 15 | 100 | 0 | 27
O=c1c2cc(NC(=S)NCCCN3CCC(Cc4ccccc4)CC3)ccc2nc2n1CCCCC2 | 125 | 107 | -1 | 14 | 51* | 149* | 154 | 28 | 111 | 4 | 85*
CC(C)NCC(O)COc1ccc(Br)cc1 (stereo unspecified) | 90 | 101 | 13 | -1 | -9 | 103 | . | . | . | . | .
NCCNc1ccc(C(=O)N2c3ccccc3Sc3ccccc32)cc1[N+](=O)[O-] | 104 | 114 | 29 | 37* | 65* | 182* | 167 | 48 | 111 | -2 | 111*
COc1ccccc1C(=O)Nc1ccc(OCC(=O)N2CC(C)CC(C)C2)cc1 (stereo unspecified) | 96 | . | 12 | . | 3 | . | . | . | . | . | .
CCC(c1nc2ccccc2c(=O)n1CCCn1ccnc1)N1C(=O)c2ccccc2C1=O (stereo unspecified) | 85 | 77*[inhibitor] | -4 | -12 | 0 | 85 | 101 | -2 | 103 | . | .
COc1cc(C(CCN2CCCC(C)C2)c2c(OC)cc(OC)c3c2OC(=O)CC3c2ccc(N(C)C)cc2)cc(OC)c1OC (stereo unspecified) | 101 | 96 | 26 | 14 | 45* | 136* | 136 | 16 | 100 | -1 | 24
O=C(CCC(=O)NNC(=O)c1ccc(Cl)cc1Cl)NCc1ccccc1 | 109 | . | -6 | . | 2 | . | . | . | . | . | .
CCN(C(=O)COC(=O)C1CCC(C(C)(C)C)CC1)c1c(N)n(Cc2ccccc2)c(=O)[nH]c1=O (stereo unspecified) | 103 | . | . | . | . | . | . | . | . | . | .
CCCCCc1cc(=O)oc2c(C(CCN3CCCCC3)c3cc(OC)c(OC)c(OC)c3)c(OC)cc(OC)c12 (stereo unspecified) | 108 | 108 | 29 | 13 | 81* | 147* | 155 | 25 | 102 | 3 | 46*
NC(=S)Nc1cccc2cccnc12 | 107 | 107 | 17 | 4 | -6 | 107 | . | . | . | . | .
O=C(C[n+]1ccc(/C=C/c2ccccc2)cc1)c1ccc2c(c1)OCCO2 | 119 | 101 | 17 | 32 | 53* | 174* | 142 | 23 | 97 | -2 | 20
COC(=O)C1=C(C)N(Cc2ccccc2)C(=NCc2cccc(C(F)(F)F)c2)N[C@H]1c1cccc(F)c1 | 109 | 108 | 37 | 89* | 97* | 208* | 221* | 64 | 108 | -4 | 84*
O=C(NCc1nc2ccccc2[nH]1)C1=C[C@H](C2CCCCC2)C[C@H](OCCCCO)O1 | 106 | 103 | 20 | 2 | 4 | 103 | . | . | . | . | .
Cc1cc2nc3n(c2cc1C)CC1CC(C(=O)NCc2cccc(Br)c2)N(C)C31 (stereo unspecified) | 117 | . | -3 | . | 11 | . | . | . | . | . | .
CCC(=NCc1ccccc1)C1=C(O)C(C(=O)OC)C(C)(C)CC1=O (stereo unspecified) | 114 | 88 | -3 | -10 | 2 | 94 | . | . | . | . | .
C#CCOCCOCCOCCNc1nc(N2CCN(C(=O)[C@H]([C@@H](C)CC)n3cc([C@@H](N)CC(C)C)nn3)CC2)nc(N2CCN(C(=O)[C@H]([C@@H](C)CC)n3cc([C@@H](N)CC(C)C)nn3)CC2)n1 | 105 | 116 | 10 | 87* | 66* | 223* | 180 | 45 | 104 | -1 | 56*
C#CCOCCOCCOCCNc1nc(N2CCN(C(=O)C([C@@H](C)CC)n3cc(C(N)COC(=O)C(F)(F)F)nn3)CC2)nc(N2CCN(C(=O)[C@H](Cc3cc4ccccc4[nH]3)n3cc(C(N)CO)nn3)CC2)n1 (stereo partly specified) | . | 101 | 49* | 11 | 69* | 143* | 189 | 58 | 108 | 3 | 29
COc1cc2[nH]c3c(N4CCN(c5ccc(Cl)cc5)CC4)ncnc3c2cc1OC | 122 | 111 | 0 | 24* | 51* | 157* | 189 | 49 | 110 | 2 | 33
C#CCOCCOCCOCCNc1nc(N2CCN(C(=O)[C@H]([C@@H](C)CC)n3cc([C@@H](N)Cc4ccc(O)cc4)nn3)CC2)nc(N2CCN(C(=O)[C@H](CCCCN)n3cc([C@@H](N)C(C)CC)nn3)CC2)n1 (stereo partly specified) | 108 | 117 | 22 | 48 | 67* | 176* | 137 | 17 | 103 | -4 | 50*
CCCCN(C(C)=O)c1ccc(S(=O)(=O)NC2=NCCCCC2)cc1NC(C)=O | ? | . | -3 | . | 12 | . | . | . | . | . | .
CCCCCCOc1ccc(/C(C)=N/NC2=NCCN2)cc1 | 113 | 112 | 38 | 36* | 60* | 204* | 205 | 64 | 111 | -3 | 85*
CSc1nc(-c2ccccc2)nn1C(=O)c1ccco1 | . | 1.0*[inhibitor] | -3 | -1 | 10 | 1.0*[inhibitor] | 97 | -8 | 98 | . | .
Cc1cnc(CNC(=O)C2CCC(=O)N(CCc3cccc(F)c3)C2)[nH]1 (stereo unspecified) | 101 | 94 | -3 | -5 | -2 | 99 | . | . | . | . | .

Assay outcomes as filed in PubChem.
